Experimental data collected from several papers.
Protocols differ between the studies behind these lines.
Target: Mitogen-activated protein kinase 13 (MAPK13, Homo sapiens, UniProt O15264)
Residues used in one study (O15264 1-365): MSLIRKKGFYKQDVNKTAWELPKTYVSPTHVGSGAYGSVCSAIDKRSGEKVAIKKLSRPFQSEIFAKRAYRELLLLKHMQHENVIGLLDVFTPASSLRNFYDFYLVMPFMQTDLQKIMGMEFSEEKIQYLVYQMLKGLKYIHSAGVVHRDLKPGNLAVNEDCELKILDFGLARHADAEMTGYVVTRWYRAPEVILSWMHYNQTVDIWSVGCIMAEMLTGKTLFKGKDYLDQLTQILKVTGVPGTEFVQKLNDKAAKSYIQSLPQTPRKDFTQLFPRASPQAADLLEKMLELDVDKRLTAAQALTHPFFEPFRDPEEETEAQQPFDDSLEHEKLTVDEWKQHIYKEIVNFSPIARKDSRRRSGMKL

CC1CCCN1c1nccc(-c2cnn3ncccc23)n1 (stereo not shown)
remaining binding (binding; 1 µM): 100%

c1cncc(-c2cccc(Nc3nccc(NC4CCCCC4)n3)c2)c1
remaining binding (binding; competition with immobilised ligand; 10 µM): 86%

C=CC(=O)N1CCC(C(=O)NCC(=O)N2CCN(c3nc(-c4cnc(N)nc4C(F)F)nc(N4CCOCC4)n3)CC2)CC1
remaining binding (binding; competition with immobilised ligand; 1 µM): 99%

C[C@H]1CCN(c2nccc(-c3cnn4ncccc34)n2)C1
remaining binding (binding; 1 µM): 83%

CN([C@@H]1CCc2c(CC(=O)O)c3cc(S(C)(=O)=O)ccc3n2C1)S(=O)(=O)c1ccc(F)cc1
remaining binding (cell-free assay; competition with immobilised ligand; 1 µM): 68%

FC(F)(F)Oc1cccc(-c2cnc3ccc(-c4ccncc4)nn23)c1
remaining binding (cell-free assay; competition with immobilised ligand; 5 µM): 97%

COc1cnc(Nc2cccc(S(N)(=O)=O)c2)nc1N1CCN(c2ccccc2)CC1
remaining binding (binding; competition with immobilised ligand; 1 µM): 100%

NS(=O)(=O)c1cc(NC(=O)Cc2ccccc2)ccc1Oc1cccc(Cl)c1
remaining binding (cell-free assay; competition with immobilised ligand; 1 µM): 100%

N[C@H]1CCN(c2nccc(-c3cnn4ncccc34)n2)C1
remaining binding (binding; 1 µM): 84%

O=C(O)[C@H]1[C@H](Cn2nnc3ccccc3c2=O)CC[C@@H]1C(=O)c1ccc(OCCC2CCOCC2)cc1
remaining binding (cell-free assay; competition with immobilised ligand; 1 µM): 97%

c1cnn2ncc(-c3ccnc(N4CCC45COC5)n3)c2c1
remaining binding (binding; 1 µM): 78%

Cc1cc(NC(=O)c2cccc(S(F)(F)(F)(F)F)c2)cc(-n2ccn3nc(-c4cccnc4)cc23)c1
remaining binding (cell-free assay; competition with immobilised ligand; 1 µM): 79.6%

O=C(NCC1CCOCC1)c1n[nH]cc1NC(=O)c1c(F)cccc1F
remaining binding (binding; competition with immobilised ligand; 1 µM): 100%

Cc1cnc(Nc2ccc(C(=O)N3CCC(N4CCCC4)CC3)cc2)nc1-c1cc2ccccc2s1
remaining binding (binding; competition with immobilised ligand; 1 µM): 100%

COc1ccnn2ncc(-c3ccnc(N(C)C)n3)c12
remaining binding (binding; 1 µM): 100%

COc1ccc2c(c1)O[C@H](c1ccc(OC)c(OC)c1)C[C@@H]2NC(=O)C1(c2ccc3c(c2)OC(F)(F)O3)CC1
remaining binding (cell-free assay; competition with immobilised ligand; 1 µM): 100%

O=C(c1ccc(Nc2nccc(-c3cc4ccccc4s3)n2)cc1)N1CCC(N2CCCC2)CC1
remaining binding (binding; competition with immobilised ligand; 1 µM): 100%

CS(=O)(=O)NCC[C@H](NC(=O)c1cncc2c1cnn2-c1ccc(F)cc1)c1ccnc(S(C)(=O)=O)c1
remaining binding (cell-free assay; competition with immobilised ligand; 1 µM): 100%

CN(C)c1nccc(-c2cnn3ncccc23)n1
remaining binding (binding; 1 µM): 100%

Nc1ncc2c(n1)-c1c([nH]c3ccc(C#CC4CC4)cc13)CCCC2
remaining binding (binding; competition with immobilised ligand; 1 µM): 100%

CN(c1nccc(-c2cnn3ncccc23)n1)C1CC1
remaining binding (binding; 1 µM): 100%

O=C(NCCCN1CCOCC1)c1ccc(Nc2ncc(Cl)c(-c3ccc(Cl)s3)n2)cc1
remaining binding (binding; competition with immobilised ligand; 1 µM): 100%
